Measurements from ChEMBL document CHEMBL1142526, “Synthesis of new pyrazolo[5,1-c][1,2,4] benzotriazines, pyrazolo[5,1-c]pyrido[4,3-e][1,2,4] triazines and their open analogues as cytotoxic agents in normoxic and hypoxic conditions” (Bioorg Med Chem, 2008).
The source made the active and inactive calls. No cut-off for these calls is given here.

Key:
HCT-8 [1] = test: Cytotoxicity against human HCT8 cells at 100 uM after 72 hrs by SRB assay; format: functional; conditions: HCT-8, 72 h
Procedure, shortened: (§1)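 Single-concentration growth inhibition of HCT-8 cells: seeded at 5000/well with 24 h adherence at 37 °C in 5% CO2, then 72 h continuous drug exposure, eight replicate wells. Maximum final DMSO was 0.1%, with DMSO and MMC controls. Protein was stained with 0.4% SRB in 1% acetic acid, solubilised in 10 mM Tris and absorbance read at 540 nm.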

HCT-8 [2] = test: Cytotoxicity against human HCT8 cells at 10 uM after 72 hrs by SRB assay; format: functional; conditions: HCT-8, 72 h; procedure, shortened: as §1
HCT-8 [3] = test: Cytotoxicity against human HCT8 cells after 72 hrs by SRB assay; format: functional, cell-based; conditions: HCT-8, 72 h
Procedure, shortened: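 SRB assay on HCT-8 cells seeded at 5000/well and allowed 24 h adherence at 37 °C in 5% CO2, then given 72 h continuous exposure across a 10–100 concentration range, eight wells per condition. Maximum final DMSO was 0.1%. Fixed cells were stained with 0.4% SRB in 1% acetic acid, solubilised in 10 mM Tris and read at 540 nm. IC50 is the concentration giving a 50% reduction in net protein increase versus control.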

HCT-8 [4] = test: Cell cycle arrest in human HCT8 cells in normoxic condition assessed as accumulation at G0/G1 phase at 10 uM after 24 hrs of drug washout by flow cytometry; format: functional
HCT-8 [5] = test: Cell cycle arrest in human HCT8 cells in hypoxic condition assessed as accumulation at G2/M phase at 10 uM after 24 hrs by flow cytometry; format: functional
Procedure, shortened: (§2)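 HCT-8 cells in D-MEM high glucose with 10% FCS were seeded at 1–2 × 10^6 per 25 cm² flask, left to adhere overnight, then exposed to drug for 24 h under normoxia or hypoxia. Drug was washed out and cells reoxygenated for 48 h. Floating and adherent cells were pooled, fixed in 70% ice-cold ethanol and stained with PI (50 µg/ml) plus RNase A (5 U/ml) for 30 min. Phases and the sub-G1 hypodiploid fraction (DNA fragmentation) were read by flow cytometry.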

HCT-8 [6] = test: Cell cycle arrest in human HCT8 cells in normoxic condition assessed as accumulation at S phase at 10 uM after 24 hrs by flow cytometry; format: functional; procedure, shortened: as §2
HCT-8 [7] = test: Cell cycle arrest in human HCT8 cells in normoxic condition assessed as accumulation at G2/M phase at 10 uM after 24 hrs by flow cytometry; format: functional; procedure, shortened: as §2
HCT-8 [8] = test: Cell cycle arrest in human HCT8 cells in hypoxic condition assessed as accumulation at S phase at 10 uM after 24 hrs by flow cytometry; format: functional; procedure, shortened: as §2
HCT-8 [9] = test: Effect on cell cycle arrest in human HCT8 cells in hypoxic condition assessed as DNA fragmentation at 10 uM after 48 hrs of drug washout by flow cytometry; format: functional; procedure, shortened: as §2
HCT-8 [10] = test: Effect on cell cycle arrest in human HCT8 cells in hypoxic condition assessed as DNA fragmentation at 10 uM after 24 hrs by flow cytometry; format: functional; procedure, shortened: as §2
HCT-8 [11] = test: Cell cycle arrest in human HCT8 cells in hypoxic condition assessed as accumulation at G0/G1 phase at 10 uM after 24 hrs by flow cytometry; format: functional; procedure, shortened: as §2
HCT-8 [12] = test: Cell cycle arrest in human HCT8 cells in hypoxic condition assessed as accumulation at G0/G1 phase at 10 uM after 24 hrs of drug washout by flow cytometry; format: functional; procedure, shortened: as §2
HCT-8 [13] = test: Cell cycle arrest in human HCT8 cells in hypoxic condition assessed as accumulation at G2/M phase at 10 uM after 24 hrs of drug washout by flow cytometry; format: functional; procedure, shortened: as §2
HCT-8 [14] = test: Cell cycle arrest in human HCT8 cells in normoxic condition assessed as accumulation at G2/M phase at 10 uM after 24 hrs of drug washout by flow cytometry; format: functional; procedure, shortened: as §2
HCT-8 [15] = test: Effect on cell cycle arrest in human HCT8 cells in normoxic condition assessed as DNA fragmentation at 10 uM after 24 hrs by flow cytometry; format: functional; procedure, shortened: as §2
HCT-8 [16] = test: Cell cycle arrest in human HCT8 cells in normoxic condition assessed as accumulation at G0/G1 phase at 10 uM after 24 hrs by flow cytometry; format: functional; procedure, shortened: as §2
HCT-8 [17] = test: Effect on cell cycle arrest in human HCT8 cells in normoxic condition assessed as DNA fragmentation at 10 uM after 48 hrs of drug washout by flow cytometry; format: functional; procedure, shortened: as §2
HCT-8 [18] = test: Induction of ROS production in human HCT8 cells under normoxic condition by flow cytometric method relative to untreated control; format: functional, cell-based
Procedure, shortened: (§3)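 Dichlorofluorescein method. HCT-8 cells in D-MEM high glucose with 10% FCS, 1–2 × 10^6 per 25 cm² flask, adhered overnight, then given 10 µM under normoxia or hypoxia. DCFH-DA loaded 20 min at 37 °C. Cells harvested with Puck's EDTA, fluorescence read by flow cytometry with 535 nm filter. Expressed as % over DMSO-treated basal; mean ± SEM of at least three experiments.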

HCT-8 [19] = test: Cell cycle arrest in human HCT8 cells in hypoxic condition assessed as accumulation at G0/G1 phase at 10 uM after 48 hrs of drug washout by flow cytometry; format: functional
Procedure, shortened: (§4)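 HCT-8 cells in D-MEM high glucose with 10% FCS, plated at 1–2 × 10^6 per 25 cm² flask and left to adhere overnight. Exposed to 10 µM for 24 h, normoxia or hypoxia (0.1% O₂, 95% N₂/5% CO₂), then washed out and reoxygenated 48 h. Floating plus EDTA-harvested cells fixed in 70% ethanol, stained with PI (50 µg/ml) plus RNase A, phase fractions read by flow cytometry.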

HCT-8 [20] = test: Cell cycle arrest in human HCT8 cells in hypoxic condition assessed as accumulation at G2/M phase at 10 uM after 48 hrs of drug washout by flow cytometry; format: functional; procedure, shortened: as §4
HCT-8 [21] = test: Cell cycle arrest in human HCT8 cells in normoxic condition assessed as accumulation at S phase at 10 uM after 48 hrs of drug washout by flow cytometry; format: functional; procedure, shortened: as §4
HCT-8 [22] = test: Cell cycle arrest in human HCT8 cells in normoxic condition assessed as accumulation at G2/M phase at 10 uM after 48 hrs of drug washout by flow cytometry; format: functional; procedure, shortened: as §4
HCT-8 [23] = test: Induction of ROS production in human HCT8 cells under hypoxic condition by flow cytometric method relative to untreated control; format: functional, cell-based; procedure, shortened: as §3
HCT-8 [24] = test: Cell cycle arrest in human HCT8 cells in normoxic condition assessed as accumulation at G0/G1 phase at 10 uM after 48 hrs of drug washout by flow cytometry; format: functional; procedure, shortened: as §4
HCT-8 [25] = test: Cell cycle arrest in human HCT8 cells in hypoxic condition assessed as accumulation at S phase at 10 uM after 48 hrs of drug washout by flow cytometry; format: functional; procedure, shortened: as §4

## NC(=O)c1cnn(-c2ccncc2[N+](=O)[O-])c1N
HCT-8 [1]
  inhibition at 100 µM: 22.4%
HCT-8 [2]
  inhibition at 10 µM: 9.72%

## CCOC(=O)c1cnn(-c2ccncc2[N+](=O)[O-])c1N
HCT-8 [3]
  IC50: 58.2 µM
  IC90: > 100 µM
HCT-8 [1]
  inhibition at 100 µM: 69.7%
HCT-8 [2]
  inhibition at 10 µM: 24.4%

## COc1ccc(-c2ccc3c(c2)n2nccc2n[n+]3[O-])cc1
HCT-8 [1]
  inhibition at 100 µM: 21.6%
HCT-8 [2]
  inhibition at 10 µM: 11%

## CO[C@@]12[C@H](COC(N)=O)C3=C(C(=O)C(C)=C(N)C3=O)N1C[C@@H]1N[C@@H]12 [MITOMYCIN]
HCT-8 [4]
  Activity: 28.2%
HCT-8 [5]
  Activity: 14.6%
HCT-8 [6]
  Activity: 36.9%
HCT-8 [7]
  Activity: 22.8%
HCT-8 [8]
  Activity: 49.1%
HCT-8 [9]
  Activity: 99%
HCT-8 [10]
  Activity: 42.8%
HCT-8 [11]
  Activity: 36.3%
HCT-8 [12]
  Activity: 43.2%
HCT-8 [3]
  IC50: 0.083 µM
  IC90: 5.7 µM
HCT-8 [13]
  Activity: 14.1%
HCT-8 [14]
  Activity: 19.2%
HCT-8 [15]
  Activity: 71.2%
HCT-8 [16]
  Activity: 40.3%
HCT-8 [17]
  Activity: 44%

## CCCCCOc1ccc2c(c1)n1nccc1n[n+]2[O-]
HCT-8 [1]
  inhibition at 100 µM: 38%
HCT-8 [2]
  inhibition at 10 µM: -6.17%

## O=C(O)c1cnn2c1n[n+]([O-])c1cnccc12
HCT-8 [1]
  inhibition at 100 µM: 11.4%
HCT-8 [2]
  inhibition at 10 µM: 13.2%

## CN1CCN(c2ccc3c(c2)n2ncc(-c4ccccc4)c2n[n+]3[O-])CC1
HCT-8 [3]
  IC50: 10 µM
  IC90: > 100 µM
HCT-8 [1]
  inhibition at 100 µM: 69.6%
HCT-8 [2]
  inhibition at 10 µM: 53%

## CN1CCN(c2ccc3c(c2)n2ncc([N+](=O)[O-])c2n[n+]3[O-])CC1
HCT-8 [4]
  Activity: 48%
HCT-8 [5]
  Activity: 24.7%
HCT-8 [18]
  Activity: Active
HCT-8 [6]
  Activity: 36.9%
HCT-8 [7]
  Activity: 22.8%
HCT-8 [8]
  Activity: 40.7%
HCT-8 [9]
  Activity: 60%
HCT-8 [10]
  Activity: 46.3%
HCT-8 [19]
  Activity: 47%
HCT-8 [20]
  Activity: 12.6%
HCT-8 [11]
  Activity: 34.6%
HCT-8 [21]
  Activity: 35.3%
HCT-8 [12]
  Activity: 36.8%
HCT-8 [3]
  IC50: 62.5 µM
  IC90: > 100 µM
HCT-8 [22]
  Activity: 24.9%
HCT-8 [13]
  Activity: 20.2%
HCT-8 [23]
  Activity: Active
HCT-8 [14]
  Activity: 13%
HCT-8 [1]
  inhibition at 100 µM: 93.2%
HCT-8 [2]
  inhibition at 10 µM: 25.1%
HCT-8 [15]
  Activity: 39%
HCT-8 [16]
  Activity: 40.3%
HCT-8 [24]
  Activity: 39.8%
HCT-8 [17]
  Activity: 27%
HCT-8 [25]
  Activity: 40.4%

## [O-][n+]1nc2ccnn2c2cc(N3CCOCC3)ccc21
HCT-8 [1]
  inhibition at 100 µM: 25.8%
HCT-8 [2]
  inhibition at 10 µM: 3.27%

## [O-][n+]1nc2ccnn2c2cc(O)ccc21
HCT-8 [1]
  inhibition at 100 µM: 19.7%
HCT-8 [2]
  inhibition at 10 µM: -4.21%

## CN(C)CCOc1ccc2c(c1)n1nccc1n[n+]2[O-]
HCT-8 [1]
  inhibition at 100 µM: 42.3%
HCT-8 [2]
  inhibition at 10 µM: -2.36%

## [O-][n+]1nc2ccnn2c2cc(-c3ccccc3)ccc21
HCT-8 [1]
  inhibition at 100 µM: 35.5%
HCT-8 [2]
  inhibition at 10 µM: 13.2%

## [O-][n+]1nc2ccnn2c2cc(-c3cccs3)ccc21
HCT-8 [1]
  inhibition at 100 µM: 48.5%
HCT-8 [2]
  inhibition at 10 µM: 10.9%

## CN1CCN(c2ccc3c(c2)n2nccc2n[n+]3[O-])CC1
HCT-8 [1]
  inhibition at 100 µM: 32.4%
HCT-8 [2]
  inhibition at 10 µM: 3.19%

## CCOC(=O)c1cnn2c1n[n+]([O-])c1cnccc12
HCT-8 [3]
  IC50: 23.8 µM
  IC90: 49.1 µM
HCT-8 [1]
  inhibition at 100 µM: 97.4%
HCT-8 [2]
  inhibition at 10 µM: 12.7%

## CCOC(=O)c1cn[nH]c1/N=[N+](/[O-])c1cnccc1O
HCT-8 [1]
  inhibition at 100 µM: 31.5%
HCT-8 [2]
  inhibition at 10 µM: 3.87%

## CN1CCN(c2ccc3nnc4c([N+](=O)[O-])cnn4c3c2[N+](=O)[O-])CC1
HCT-8 [4]
  Activity: 48.6%
HCT-8 [5]
  Activity: 15.6%
HCT-8 [18]
  Activity: Active
HCT-8 [6]
  Activity: 37.3%
HCT-8 [7]
  Activity: 22.2%
HCT-8 [8]
  Activity: 40.5%
HCT-8 [9]
  Activity: 21%
HCT-8 [10]
  Activity: 42.8%
HCT-8 [19]
  Activity: 31.1%
HCT-8 [20]
  Activity: 23%
HCT-8 [11]
  Activity: 43.8%
HCT-8 [21]
  Activity: 35.1%
HCT-8 [12]
  Activity: 51.2%
HCT-8 [3]
  IC50: 5.98 µM
  IC90: 18.5 µM
HCT-8 [22]
  Activity: 35.1%
HCT-8 [13]
  Activity: 10.6%
HCT-8 [23]
  Activity: Active
HCT-8 [14]
  Activity: 13.4%
HCT-8 [1]
  inhibition at 100 µM: 98.7%
HCT-8 [2]
  inhibition at 10 µM: 73.8%
HCT-8 [15]
  Activity: 42%
HCT-8 [16]
  Activity: 40.5%
HCT-8 [24]
  Activity: 35.1%
HCT-8 [17]
  Activity: 59%
HCT-8 [25]
  Activity: 45.9%

## CCOC(=O)c1cn[nH]c1/N=[N+](/[O-])c1cc([N+](=O)[O-])ccc1O
HCT-8 [3]
  IC50: 65.2 µM
  IC90: > 100 µM
HCT-8 [1]
  inhibition at 100 µM: 60.4%
HCT-8 [2]
  inhibition at 10 µM: 11.7%
